# Test results reported in ChEMBL document CHEMBL1177683, “Synthesis and pharmacological evaluation of pyrazine N-acylhydrazone derivatives designed as novel analgesic and anti-inflammatory drug candidates” (2010).
# Activity calls are given as the source filed them. No cut-off for these calls is given here.
# Experiments:
# [1] = test system: Mus musculus; experiment: Antinociceptive activity in Swiss mouse assessed as inhibition of acetic acid-induced abdominal constrictions at 100 umol/kg, po administered 40 mins before acetic acid challenge measured for 25 mins relative to control; format: functional; settings: Abdomen
# In short: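 Mice were dosed at 100 µmol/kg po in arabic gum (10 mL/kg), 40 min before 0.6% v/v acetic acid ip (0.1 mL/10 g). Writhes (abdominal contraction, pelvic rotation, hind-limb extension) were counted for 20 min starting 5 min post-injection. Results are expressed as % inhibition versus vehicle controls. Groups of 6 (control 10), ANOVA/Dunnett.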
# [2] = test system: Mus musculus; experiment: Antiedematogenic activity in Swiss mouse assessed as decrease of capsaicin-induced ear edema weight at 100 umol/kg, po administered 40 mins before capsaicin challenge measured after 30 mins relative to control; design: scale not given: the % may be the effect or the level left
# [3] = test system: Mus musculus; experiment: Analgesic activity against formalin-induced acute pain in Swiss mouse assessed inhibition of nociception at 100 umol/kg, po administered 40 mins before formalin challenge measured for 15 to 30 mins relative to control; format: functional
# In short: (§1)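 Mice, 6 per group, received 20 µL of 2.5% formalin (0.92% formaldehyde in saline) into the ventral surface of the right hind paw. Dosing was 100 µmol/kg po in arabic gum vehicle (10 mL/kg), 40 min beforehand. Time spent licking the injected paw was recorded over 0–5 min (neurogenic phase) and 15–30 min (inflammatory phase). Data are mean ± S.E.M., ANOVA/Dunnett versus vehicle.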
# [4] = test system: Mus musculus; experiment: Antiedematogenic activity in Swiss mouse assessed as inhibition of capsaicin-induced ear edema at 100 umol/kg, po administered 40 mins before capsaicin challenge measured after 30 mins relative to control
# [5] = test system: Mus musculus; experiment: Analgesic activity against formalin-induced acute pain in Swiss mouse assessed as decrease of time spent in paw licking at 100 umol/kg, po administered 40 mins before formalin challenge measured for 15 to 30 mins; format: functional, organism-based; in short: as §1
# [6] = test system: Mus musculus; experiment: Analgesic activity in Swiss mouse assessed as increase in latency of paw licking at 100 umol/kg, po after 120 mins measured for 60 seconds by hot plate test (reference value: 5.6 +/- 0.5 seconds); format: functional
# [7] = test system: Mus musculus; experiment: Analgesic activity in Swiss mouse assessed as increase in latency of paw licking at 100 umol/kg, po after 90 mins measured for 60 seconds by hot plate test (reference value: 5.9 +/- 0.8 seconds); format: functional
# [8] = test system: Mus musculus; experiment: Analgesic activity in Swiss mouse assessed as increase in latency of paw licking at 100 umol/kg, po after 60 mins measured for 60 seconds by hot plate test (reference value: 4.9 +/- 0.5 seconds); format: functional
# [9] = test system: Mus musculus; experiment: Analgesic activity in Swiss mouse assessed as increase in latency of paw licking at 100 umol/kg, po after 150 mins measured for 60 seconds by hot plate test (reference value: 5.1 +/- 0.4 seconds); format: functional
SMILES,inhibition in vivo at 100 µmol/kg [1] [%],Activity [2] [%],inhibition in vivo at 100 µmol/kg [3] [%],inhibition in vivo at 100 µmol/kg [4] [%],Activity [5],Time [6] [s],Time [7] [s],Time [8] [s],Time [9] [s]
COc1ccc2c(c1)c(CC(=O)O)c(C)n2C(=O)c1ccc(Cl)cc1 [INDOMETHACIN],73.1,29.7,39,49.3,,,,,
O=C(N/N=C/c1ccc2c(c1)OCO2)c1cnccn1,78.2,32.3,46.7,44.7,Active,4.4,3,2.4,3.2
CC(C)c1ccc(/C=N/NC(=O)c2cnccn2)cc1,67.6,31.2,66.5,46.6,Active,5.2,4.7,3.3,4.6
CC(C)c1ccc(/C=N/NC(=O)c2nc3ccccc3nc2-c2ccccc2)cc1,77.3,30.7,66.5,47.5,,5.4,5,4.6,4.3
O=C(N/N=C/c1ccc(F)cc1)c1cnccn1,74.5,39.1,72.3,33.1,Active,4.8,5.4,4.6,3.1
O=C(N/N=C/c1c2ccccc2cc2ccccc12)c1cnccn1,33.6,26.5,45.8,54.7,,5.6,6.2,3.7,6.6
O=C(N/N=C/c1ccc(-c2ccccc2)cc1)c1cnccn1,57.3,32.9,46.9,47.7,Active,4,3.5,2.7,4.5
O=C(N/N=C/c1ccc2ccccc2c1)c1cnccn1,68.4,37.8,68,35.4,,4.4,3.5,2.8,4.5
O=C(N/N=C/c1ccc(O)cc1)c1cnccn1,61.4,33.7,16.7,42.3,,5.3,3.4,3.1,4
O=C(N/N=C/c1cc(=O)c2ccccc2o1)c1cnccn1,86.3,26.1,52.7,55.3,Active,6.2,3.5,2.5,4.2
O=C(N/N=C/c1ccncc1)c1cnccn1,40.4,45.7,58.4,32.3,Active,5.4,3.2,3.5,4.5
O=C(N/N=C/c1ccccc1)c1cnccn1,42.4,40.6,60.8,30.5,Active,4,4.2,4.4,5.2
CC(C)(C)c1cc(/C=N/NC(=O)c2cnccn2)cc(C(C)(C)C)c1O,71.6,39.5,26.8,32.3,,3.4,3.4,2.7,5.4
COc1cc(/C=N/NC(=O)c2cnccn2)ccc1O,47,21.3,31.8,63.5,,3.4,3.2,2.6,4.4
COc1ccc(/C=N/NC(=O)c2cnccn2)cc1OC,73.6,29.5,29.1,49.6,,6.3,4.2,4.8,3.8
O=C(N/N=C/c1ccccn1)c1cnccn1,75.5,32.2,56.4,44.9,Active,4.5,4.4,2.4,3
O=C(N/N=C/c1ccc([N+](=O)[O-])cc1)c1cnccn1,40.4,34,44.4,41.9,Active,4.9,5.4,3.1,4.9
O=C(N/N=C/c1ccc(C(F)(F)F)cc1)c1cnccn1,54.5,30.2,27.7,48.3,,2.4,3.9,3.1,4
Cc1ccc(-c2cc(C(F)(F)F)nn2-c2ccc(S(N)(=O)=O)cc2)cc1 [CELECOXIB],56.9,25.5,68.4,56.4,,4.4,5.7,5.5,3.8
COc1ccc(/C=N/NC(=O)c2cnccn2)cc1O,64.8,42.8,14.7,27,,1.9,4,2,4.7
